Data as given in publication PMC11621760 (Proceedings of the National Academy of Sciences of the …, 2024).

Columns and labels:
AR [1] = target: T1, AR (Homo sapiens, UniProt P10275); assay: AR transcriptional assays of the triazole series; assay type: cell-based; conditions: SI Fig. S1B/C
T1 sequence (P10275 1-920): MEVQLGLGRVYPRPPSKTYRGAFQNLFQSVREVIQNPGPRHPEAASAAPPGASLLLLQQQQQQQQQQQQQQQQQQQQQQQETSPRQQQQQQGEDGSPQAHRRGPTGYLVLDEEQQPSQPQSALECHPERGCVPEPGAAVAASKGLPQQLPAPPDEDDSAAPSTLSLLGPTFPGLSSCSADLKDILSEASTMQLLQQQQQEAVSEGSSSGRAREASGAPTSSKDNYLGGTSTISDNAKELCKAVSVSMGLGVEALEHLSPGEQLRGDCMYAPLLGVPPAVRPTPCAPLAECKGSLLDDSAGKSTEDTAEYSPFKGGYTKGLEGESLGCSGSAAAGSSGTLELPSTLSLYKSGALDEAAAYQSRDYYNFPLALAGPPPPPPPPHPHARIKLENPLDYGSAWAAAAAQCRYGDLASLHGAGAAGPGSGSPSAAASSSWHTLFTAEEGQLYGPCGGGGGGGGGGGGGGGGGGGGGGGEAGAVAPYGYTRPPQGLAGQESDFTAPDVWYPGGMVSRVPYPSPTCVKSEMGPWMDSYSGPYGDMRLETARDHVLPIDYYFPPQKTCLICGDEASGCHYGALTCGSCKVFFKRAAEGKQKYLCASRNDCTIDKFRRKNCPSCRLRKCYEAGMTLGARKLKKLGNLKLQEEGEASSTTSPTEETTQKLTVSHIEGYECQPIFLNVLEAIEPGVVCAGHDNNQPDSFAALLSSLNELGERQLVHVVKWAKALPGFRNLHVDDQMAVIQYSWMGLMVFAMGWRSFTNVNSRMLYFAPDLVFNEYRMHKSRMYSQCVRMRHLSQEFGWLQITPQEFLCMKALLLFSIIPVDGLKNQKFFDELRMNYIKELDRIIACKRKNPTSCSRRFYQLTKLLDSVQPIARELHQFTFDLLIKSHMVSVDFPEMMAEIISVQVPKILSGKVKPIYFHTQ

hAR = target: T2, hAR (Homo sapiens, UniProt P10275); conditions: radioligand binding
T2 sequence (P10275 669-920 limits assumed): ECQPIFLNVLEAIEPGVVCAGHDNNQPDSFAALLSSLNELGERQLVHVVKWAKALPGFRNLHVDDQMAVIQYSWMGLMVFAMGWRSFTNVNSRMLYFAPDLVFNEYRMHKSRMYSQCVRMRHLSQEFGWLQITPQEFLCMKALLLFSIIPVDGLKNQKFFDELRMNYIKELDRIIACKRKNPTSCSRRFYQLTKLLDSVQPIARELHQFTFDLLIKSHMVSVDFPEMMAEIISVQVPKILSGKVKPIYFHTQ

22Rv1 cells = assay: Cell growth; assay type: cell-based, human
GFP-AR [2] = target: T3, GFP-AR (Homo sapiens, UniProt P10275); assay type: cell-based; conditions: murine 3108 cells expressing GFP-AR
T3 sequence (P10275 1-920): T1 sequence (P10275 1-920)

AR [3] = target: T1, AR; assay type: cell-based; conditions: VCaP, CSS and 10 nM R1881
[4] = target: T4, progesterone receptor (PR) (Homo sapiens, UniProt P06401); assay: Radioligand binding assay, progesterone receptor
T4 sequence (P06401 1-933): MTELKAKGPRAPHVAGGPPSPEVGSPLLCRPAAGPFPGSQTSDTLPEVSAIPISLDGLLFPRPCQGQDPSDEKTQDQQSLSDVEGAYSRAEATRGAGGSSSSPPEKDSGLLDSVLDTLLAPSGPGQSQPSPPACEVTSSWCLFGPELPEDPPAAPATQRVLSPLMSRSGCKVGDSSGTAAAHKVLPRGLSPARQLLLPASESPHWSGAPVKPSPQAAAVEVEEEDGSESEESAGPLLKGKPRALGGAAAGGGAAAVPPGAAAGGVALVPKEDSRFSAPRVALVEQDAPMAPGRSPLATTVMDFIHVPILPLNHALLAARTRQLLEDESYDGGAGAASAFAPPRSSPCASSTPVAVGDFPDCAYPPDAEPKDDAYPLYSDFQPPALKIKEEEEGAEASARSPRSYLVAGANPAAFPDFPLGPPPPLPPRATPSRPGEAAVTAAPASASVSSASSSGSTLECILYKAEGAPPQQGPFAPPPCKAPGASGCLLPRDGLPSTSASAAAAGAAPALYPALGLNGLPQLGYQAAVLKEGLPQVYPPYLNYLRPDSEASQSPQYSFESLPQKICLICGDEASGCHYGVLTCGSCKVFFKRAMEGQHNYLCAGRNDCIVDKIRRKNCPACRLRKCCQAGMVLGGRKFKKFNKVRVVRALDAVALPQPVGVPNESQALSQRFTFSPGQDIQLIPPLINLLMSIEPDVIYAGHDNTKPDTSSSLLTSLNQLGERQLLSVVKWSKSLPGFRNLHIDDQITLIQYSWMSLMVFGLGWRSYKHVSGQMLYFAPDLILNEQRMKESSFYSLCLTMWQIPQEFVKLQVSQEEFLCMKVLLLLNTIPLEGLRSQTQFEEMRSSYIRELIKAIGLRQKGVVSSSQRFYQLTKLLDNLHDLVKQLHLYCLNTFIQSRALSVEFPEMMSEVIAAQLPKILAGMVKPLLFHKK
How it was run: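 Eurofins Panlabs radioligand binding with steroid hormone receptors and their respective ligands. Buffer: 50 mM Tris-HCl, 0.8 M NaCl, 10% glycerol, 2 mM dithiothreitol, 0.1% BSA, 2% EtOH, pH 7.4. Receptor-ligand incubation, then 15 min with hydroxyapatite slurry. Samples filtered, filters washed three times and counted for specifically bound ligand. Log concentration series gave Ki and IC50.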

GFP-AR [5] = target: T3, GFP-AR; assay: GFP-AR construct nuclear translocation in human cell lines; assay type: cell-based; conditions: CSS
[6] = test system: H3K27ac and AR 3D chromatin contacts; assay: AQuA-HiChIP; assay type: cell-based, human; conditions: 24 h at 20 µM, LNCaP-AR
How it was run: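 LNCaP-AR cells grown in DMEM, 10% FBS, penicillin-streptomycin-glutamine, 37 °C, 5% CO2. MNase-based HiChIP for AR and H3K27ac with medium-salt washes and mouse chromatin spike-in for absolute quantification (AQuA). Paired-end sequencing to at least 200 million reads. Loops were filtered by distance, minimum AQuA-CPM and connection number, merged into clusters, and ranked by summed short- and long-range contacts.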

LNCaP-AR cells = assay: Cell growth; assay type: cell-based, human
[7] = Parallel Artificial Membrane Permeability Assay; assay type: in vitro ADME; conditions: pH 6.5
[8] = Microsome metabolic assay; assay type: in vitro ADME; conditions: in comparison to control compounds
LAPC4 xenograft = LAPC4 xenograft growth in vivo; parameters: species or system mice; conditions: 20 mg/kg via oral gavage, 42 days
[9] = Solubility / precipitation in solvents; assay type: physicochemical
[10] = once peak concentration is reached; cited from earlier work

## Cn1cc(-c2ccc(CN3C(=S)N(c4ccc(C#N)c(C(F)(F)F)c4)C(=O)C3(C)C)cc2)nn1 [15b]
AR [1]
  anti-AR transcriptional activity (in words): dramatic loss in activity

## CC1(C)C(=O)N(c2ccc(C#N)c(C(F)(F)F)c2)C(=S)N1Cc1ccc(-c2c[nH]nn2)cc1 [BG-15a]
hAR
  AR binding affinity (in words): strong AR binding affinity
22Rv1 cells
  growth inhibition compared to enzalutamide: more efficacious in inhibiting growth compared to enzalutamide
GFP-AR [2]
  AR translocation to the nucleus (nuclear to cytoplasmic ratio, dose response): induced nuclear translocation at doses 100 nM to 10 µM
AR [3]
  AR transcriptional activity (luciferase): dose-dependent decrease of AR activity
[4]
  binding affinity to the PR (in words): nanomolar range binding affinity
GFP-AR [5]
  AR nuclear translocation (GFP-AR construct): consistently stimulated AR nuclear translocation
[6]
  H3K27ac long-range contacts at AR loops: decreased long-range acetylation contacts at AR loops
LNCaP-AR cells
  growth inhibition compared to enzalutamide: more efficacious in inhibiting growth compared to enzalutamide
[7]
  drug recovery and cell permeability (PAMPA): performed similarly to each other and enzalutamide
[8]
  microsomal half-life (in words): notably high half-life
LAPC4 xenograft
  tumor growth: inhibition of tumor growth
[9]
  solubility (in words): limited

## CNC(=O)c1ccc(N2C(=S)N(c3ccc(C#N)c(C(F)(F)F)c3)C(=O)C2(C)C)cc1F [Enzalutamide, enzalutamide]
[10]
  half-life in patients: around 5 days

## CC(O)(CS(=O)(=O)c1ccc(F)cc1)C(=O)Nc1ccc(C#N)c(C(F)(F)F)c1 (stereo not drawn) [bicalutamide]
[6]
  H3K27ac long-range contacts at AR loops: decreased long-range acetylation contacts at AR loops
